Experimental data taken from ChEMBL document CHEMBL1124442, “Potential antitumor agents. 58. Synthesis and structure-activity relationships of substituted xanthenone-4-acetic acids active against the colon 38 tumor in vivo” (1989).
Calls of active or inactive are those of the source.

Experiments:
P388 [1] = experiment: Inhibition of 10e6 P388 leukemic cells in mice, intraperitoneal administration; assay type: functional, Mus musculus
Procedure, shortened: (§1)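 10⁶ P388 leukemia cells injected intraperitoneally. Drug given intraperitoneally as the sodium salt in 0.2 mL water on days 1, 5 and 9; optimal dose is in mg/kg per day. ILS is the mean percent increase in lifespan over untreated tumor-bearing controls, with ≥20% considered significant. NA means no activity at any dose up to toxic levels.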

P388 [2] = experiment: The average percentage increase in the lifespan of P388 leukemic mice, when compound was administered intraperitoneally; assay type: functional, Mus musculus
Procedure, shortened: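 Mice received 10⁶ P388 leukemia cells ip. Drug was given ip as the sodium salt in 0.2 mL water on days 1, 5 and 9, with doses in mg/kg/day up to toxic levels. ILS is the average percentage increase in lifespan over untreated tumor-bearing controls, and values of ≥20% were taken as significant.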

[3] = Activity against colon adenocarcinoma C38 tumor in mice, after intraperitoneal administration at optimal dose; assay type: functional, Mus musculus
Procedure, shortened: (§2)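 Colon 38 fragments implanted subcutaneously and grown to 4–8 mm diameter. Single intraperitoneal dose of the sodium salt in 0.2 mL water, escalated at 1.5-fold intervals up to 750 mg/kg or the toxic limit, with at least three mice per dose. Optimal dose is the highest dose with no acute deaths within 24 h. Tumors excised at 24 h, fixed in formalin and stained with H&E. Sections scored against controls: + = 50–90% hemorrhagic necrosis, ++ = >90%.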

[4] = Ability of compound (45 mg/kg, q7dx2) to inhibit growth of Sc colon 38 tumor cells in mice; assay type: functional, Mus musculus
Procedure, shortened: (§3)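 Mice carrying palpable subcutaneous colon 38 tumors, randomized in groups of five. Drug given intraperitoneally in aqueous solution, either as a single dose or as two equal doses 7 days apart. Major and minor tumor axes measured twice weekly from the start of treatment. Volume taken as 0.52x²y. Growth delay in days is relative to untreated controls.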

[5] = Inhibition of colon adenocarcinoma C38 tumor growth in mice, intraperitoneal administration; assay type: functional, Mus musculus; procedure, shortened: as §2
P388 [6] = experiment: The average percentage increase in the lifespan of P388 leukemic mice, when compound was administered intraperitoneally; NA is Not Active.; assay type: functional, cell-based; conditions: Mus musculus; procedure, shortened: as §1
[7] = Activity against colon adenocarcinoma C38 tumor in mice, after intraperitoneal administration at optimal dose and value ranges from 50 -90 %; assay type: functional, Mus musculus; procedure, shortened: as §2
[8] = Ability of compound (330 mg/kg, single dose) to inhibit growth of Sc colon 38 tumor cells in mice; assay type: functional, Mus musculus; procedure, shortened: as §3
[9] = Ability of compound (65 mg/kg, q4dx3) to inhibit growth of Sc colon 38 tumor cells in mice; assay type: functional, Mus musculus
Procedure, shortened: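 Subcutaneously implanted colon 38 fragments were grown to 4–8 mm diameter. Mice with palpable tumors were randomized in groups of five and dosed ip with drug in aqueous solution; q4d×3 means three equal doses 4 days apart. Major and minor tumor axes were measured twice weekly from the start of treatment. Volume was calculated as 0.52x²y, and growth delay in days was derived against untreated controls.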

[10] = Activity against colon adenocarcinoma C38 tumor in mice, after intraperitoneal administration at optimal dose.; assay type: functional, Mus musculus; procedure, shortened: as §2
[11] = Ability of compound (100 mg/kg, single dose) to inhibit growth of Sc colon 38 tumor cells in mice; assay type: functional, Mus musculus; procedure, shortened: as §3
P388 [12] = experiment: The average percentage increase in the lifespan of P388 leukemic mice, when compound was administered intraperitoneally; NA is Not active; assay type: functional, cell-based; conditions: Mus musculus; procedure, shortened: as §1
P388 [13] = experiment: The average percentage increase in the lifespan of P388 leukemic mice, when compound was administered intraperitoneally; NA means not active; assay type: functional, cell-based; conditions: Mus musculus; procedure, shortened: as §1
[14] = Ability of compound (220 mg/kg, q7dx2) to inhibit growth of Sc colon 38 tumor cells in mice; assay type: functional, Mus musculus; procedure, shortened: as §3
P388 [15] = experiment: Optimal dose that inhibits growth of 10e6 P388 leukemic cells in mice, after intraperitoneal administration of the compound; assay type: functional, Mus musculus; procedure, shortened: as §1
P388 [16] = experiment: The average percentage increase in the lifespan of P388 leukemic mice, when compound was administered intraperitoneally; NA means not active.; assay type: functional, cell-based; conditions: Mus musculus; procedure, shortened: as §1

SMILES	Optimal dose (P388 [1])	Activity [3]	Optimal dose [5]	ILS (P388 [6])	Activity [7]	also measured
Cc1cccc2c(=O)c3cccc(CC(=O)O)c3oc12	30 mg/kg	>90%	45 mg/kg			ILS (P388 [2]): 27%; Growth delay [4]: 13 days
O=C(O)Cc1cccc2c(=O)c3ccc(Cl)cc3oc12	65 mg/kg		150 mg/kg	No activity	50%	
Cc1cccc2oc3c(CC(=O)O)cccc3c(=O)c12	150 mg/kg	<50%	330 mg/kg	No activity		
O=C(O)Cc1cccc2c(=O)cc(-c3ccccc3)oc12 [MITOFLAXONE]	150 mg/kg	>90%	330 mg/kg	No activity		Growth delay [8]: 17 days
O=c1[nH]cc(F)c(=O)[nH]1 [FLUOROURACIL]						Growth delay [9]: 12.5 days
Cc1cc(CC(=O)O)c2oc3ccccc3c(=O)c2c1	330 mg/kg		500 mg/kg	No activity	50%	
COc1ccc2c(=O)c3ccccc3oc2c1CC(=O)O	220 mg/kg	<50%	220 mg/kg	No activity		
O=C(O)Cc1cccc2c(=O)c3cc(Cl)ccc3oc12	150 mg/kg		500 mg/kg	No activity	50%	
Cc1ccc2c(=O)c3cccc(CC(=O)O)c3oc2c1	100 mg/kg		220 mg/kg		50%	ILS (P388 [2]): 24%
O=C(O)Cc1c(Cl)ccc2c(=O)c3ccccc3oc12	150 mg/kg		500 mg/kg	No activity		Activity [10]: >90%
COc1ccc2c(=O)c3cccc(CC(=O)O)c3oc2c1	65 mg/kg		150 mg/kg		50%	ILS (P388 [2]): 28%; Growth delay [11]: 0 days
O=C(O)Cc1ccc(Cl)c2c(=O)c3ccccc3oc12	220 mg/kg	>90%	330 mg/kg	No activity		
O=C(O)Cc1cc(Cl)cc2c(=O)c3ccccc3oc12	150 mg/kg		330 mg/kg	No activity	50%	
O=C(O)Cc1cccc2c(=O)c3ccc(O)cc3oc12	225 mg/kg		750 mg/kg	No activity	50%	
O=C(O)Cc1cccc2c(=O)c3c(Cl)cccc3oc12	330 mg/kg		750 mg/kg	No activity	50%	
O=C(O)Cc1cc(O)cc2c(=O)c3ccccc3oc12		<50%	750 mg/kg			
O=C(O)Cc1cccc2c(=O)c3cc(O)ccc3oc12		<50%	750 mg/kg			

SMILES	Optimal dose (P388 [1])	Activity [3]	Optimal dose [5]	ILS (P388 [6])	Activity [7]	also measured
COc1ccc2oc3c(CC(=O)O)cccc3c(=O)c2c1	150 mg/kg		500 mg/kg	No activity	50%	
O=C(O)Cc1cccc2c(=O)c3cccc([N+](=O)[O-])c3oc12	150 mg/kg		220 mg/kg			ILS (P388 [12]): inactive
COc1cccc2oc3c(CC(=O)O)cccc3c(=O)c12	330 mg/kg	<50%	750 mg/kg	No activity		
O=C(O)Cc1cccc2oc3ccccc3c(=O)c12	500 mg/kg	<50%	500 mg/kg	No activity		
O=C(O)Cc1cccc2c(=O)c3ccccc3oc12	150 mg/kg	>90%	220 mg/kg			ILS (P388 [13]): inactive; Growth delay [14]: 11 days
Cc1ccc(CC(=O)O)c2oc3ccccc3c(=O)c12			150 mg/kg	No activity	50%	Optimal dose (P388 [15]): 100 mg/kg
Cc1ccc2oc3c(CC(=O)O)cccc3c(=O)c2c1	500 mg/kg		500 mg/kg	No activity	50%	
COc1cccc2c(=O)c3cccc(CC(=O)O)c3oc12	150 mg/kg		150 mg/kg		50%	ILS (P388 [2]): 42%
Cc1ccc2c(=O)c3ccccc3oc2c1CC(=O)O	100 mg/kg		150 mg/kg		50%	ILS (P388 [2]): 26%
O=C(O)Cc1ccc2c(=O)c3ccccc3oc2c1	225 mg/kg	<50%	500 mg/kg	No activity		
O=C(O)Cc1cccc2c(=O)c3cc([N+](=O)[O-])ccc3oc12	225 mg/kg	<50%	500 mg/kg			ILS (P388 [12]): inactive
COc1ccc(CC(=O)O)c2oc3ccccc3c(=O)c12		<50%	500 mg/kg			
O=C(O)Cc1cccc2c(=O)c3cccc(O)c3oc12	150 mg/kg	<50%	750 mg/kg			ILS (P388 [16]): No activity
O=C(O)Cc1c(O)ccc2c(=O)c3ccccc3oc12	500 mg/kg	<50%	500 mg/kg	No activity		
O=C(O)Cc1ccc(O)c2c(=O)c3ccccc3oc12		<50%	750 mg/kg			
COc1cc(CC(=O)O)c2oc3ccccc3c(=O)c2c1	225 mg/kg		750 mg/kg	No activity	50%	
O=C(O)Cc1cccc2c(=O)c3cccc(Cl)c3oc12	65 mg/kg	>90%	150 mg/kg			ILS (P388 [2]): 34%; Growth delay [11]: 5.2 days
